Common to all, as to assay type: functional, organism-based
In one assay the test system is Candida parapsilosis. Kind of assay: Antifungal activity against Candida parapsilosis ATCC 12969 at 100 ug/ml after 48 hrs. Put shortly:
(§1)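 Yeasts and Aspergillus cultures were dispensed into 96-well plates and compound in DMSO was added (1% DMSO final). Plates were shaken orbitally and OD600 was read at start. After 48 h at 37 °C, humidified, OD600 was read again, and activity was calculated as the change in optical density.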

The test system of assay [1] is Aspergillus fumigatus. The experiment in a line: Antifungal activity against Aspergillus fumigatus NRRL A1100 at 100 ug/ml after 48 hrs. Summed up: as §1
In assay [2] the test system is Aspergillus fumigatus. The experiment in a line: Antifungal activity against Aspergillus fumigatus NRRL A1100 at 10 ug/ml after 48 hrs. Put shortly:
as §1

For assay [3], the system named is Aspergillus flavus. Kind of assay: Antifungal activity against Aspergillus flavus NRRL A1120 at 100 ug/ml after 48 hrs. Put shortly:
as §1

The subject of assay [4] is Candida albicans. The experiment in a line: Antifungal activity against Candida albicans ATCC 38245 at 100 ug/ml after 48 hrs. Put shortly: as §1
Assay [5] has as its system Aspergillus flavus. Kind of assay: Antifungal activity against Aspergillus flavus NRRL A1120 at 10 ug/ml after 48 hrs. Summed up:
as §1

A further assay relates to Nakaseomyces glabratus. The experiment in a line: Antifungal activity against Candida glabrata NRRL Y-65 at 100 ug/ml after 48 hrs. Summed up:
as §1

A further assay deals with Candida tropicalis. Kind of assay: Antifungal activity against Candida tropicalis ATCC 12968 at 100 ug/ml after 48 hrs. Put shortly:
as §1

Assay [6] has as its system Pichia kudriavzevii. The experiment in a line: Antifungal activity against Candida krusei ATCC 27803 at 10 ug/ml after 48 hrs. Put shortly:
as §1

Assay [7] concerns Pichia kudriavzevii. Kind of assay: Antifungal activity against Candida krusei ATCC 27803 at 100 ug/ml after 48 hrs. Put shortly: as §1
Assay [8] has as its system Staphylococcus aureus. The experiment in a line: Antibacterial activity against Staphylococcus aureus ATCC 700787 at 100 ug/ml after 24 hrs. Summed up:
(§2)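 Broth growth assay in 96-well plates with test compounds added from DMSO stocks (final DMSO 1%). OD600 was read after brief orbital shaking, then again after 24 h incubation at 37 °C in a humidified incubator. Activity was taken as the change in OD600 between the two readings.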

In the next assay the test system is Enterobacter cloacae. Kind of assay: Antibacterial activity against Enterobacter cloacae ATCC 13047 at 100 ug/ml after 24 hrs. Summed up: as §2
In assay [9] the test system is Escherichia coli. Kind of assay: Antibacterial activity against Escherichia coli ATCC 10798 at 100 ug/ml after 24 hrs. Summed up:
as §2

In assay [10] the test system is Klebsiella pneumoniae. Kind of assay: Antibacterial activity against Klebsiella pneumoniae ATCC 33495 at 100 ug/ml after 24 hrs. Put shortly:
as §2

Assay [11] deals with Acinetobacter baumannii. Kind of assay: Antibacterial activity against Acinetobacter baumannii ATCC BAA-1605 at 100 ug/ml after 24 hrs. Summed up:
as §2

Assay [12] deals with Klebsiella pneumoniae. The experiment in a line: Antibacterial activity against Klebsiella pneumoniae ATCC 51503 at 100 ug/ml after 24 hrs. Put shortly:
as §2

The test system of assay [13] is Candida albicans. The experiment in a line: Potentiation of antifungal activity of imidazole against Candida albicans ATCC 38245 by broth microdilution assay. A general note: In broth dilution the organism is exposed to a series of concentrations in liquid medium.
For a further assay, the system named is Pseudomonas aeruginosa. The experiment in a line: Antibacterial activity against Pseudomonas aeruginosa ATCC 10145 at 100 ug/ml after 24 hrs. Summed up:
as §2

For assay [14], the system named is Staphylococcus epidermidis. The experiment in a line: Antibacterial activity against Staphylococcus epidermidis ATCC 12228 at 100 ug/ml after 24 hrs. Put shortly: as §2
Assay [15] has as its system Acinetobacter baumannii. The experiment in a line: Antibacterial activity against Acinetobacter baumannii ATCC 19606 at 100 ug/ml after 24 hrs. The settings on record: ATCC 19606 = CIP 70.34 = JCM 6841. Summed up:
as §2

The subject of assay [16] is Escherichia coli. The experiment in a line: Antibacterial activity against Escherichia coli ATCC 11775 at 100 ug/ml after 24 hrs. Summed up: as §2
The next assay relates to Burkholderia cepacia. The experiment in a line: Antibacterial activity against Burkholderia cepacia ATCC 25608 at 100 ug/ml after 24 hrs. Put shortly: as §2
For assay [17], the system named is Staphylococcus aureus. Kind of assay: Antibacterial activity against Staphylococcus aureus ATCC 25293 at 100 ug/ml after 24 hrs. Put shortly:
as §2

Calls of active or inactive are those of the source. No cut-off for these calls is given here.

On to `CCOC(=O)c1coc(-c2ccccc2)cc1=O`, for which the inhibition entry in the assay on Candida parapsilosis, in the assay on Aspergillus fumigatus [1], in the assay with Aspergillus fumigatus [2], with Aspergillus flavus [3], in the assay on Candida albicans [4] and in the assay with Aspergillus flavus [5] was “Active” throughout. Moreover, the inhibition entry in the assay with Nakaseomyces glabratus, in the assay with Candida tropicalis, with Pichia kudriavzevii [6] and in the assay with Pichia kudriavzevii [7] was “Active” throughout.

For the molecule `C[C@@H](CC(=O)NC(=O)c1coc(Cc2ccccc2)cc1=O)C(=O)O`, the inhibition entry with Staphylococcus aureus [8], in the assay on Enterobacter cloacae, with Escherichia coli [9], in the assay on Klebsiella pneumoniae [10], with Acinetobacter baumannii [11] and with Klebsiella pneumoniae [12] was “inactive” throughout. Further, the inhibition entry (with Pseudomonas aeruginosa; in assay [14]; with Acinetobacter baumannii [15]; in the assay with Escherichia coli [16]; with Burkholderia cepacia; with Staphylococcus aureus [17]) was “inactive” throughout. For the same molecule, the result with Candida albicans [13] was inactive.

As to `COC(=O)c1coc(Cc2ccccc2)cc1=O`, the inhibition result in the assay on Staphylococcus aureus [8], in the assay with Enterobacter cloacae, in the assay on Escherichia coli [9], in the assay with Klebsiella pneumoniae [10], with Acinetobacter baumannii [11] and in the assay with Klebsiella pneumoniae [12] was “inactive” throughout. Moreover, the inhibition result (in the assay with Pseudomonas aeruginosa; in assay [14]; in the assay with Acinetobacter baumannii [15]; with Escherichia coli [16]; in the assay with Burkholderia cepacia; in the assay on Staphylococcus aureus [17]) was “inactive” each time. Moreover, the inhibition entry in the assay with Candida parapsilosis, with Aspergillus fumigatus [1], with Aspergillus flavus [3], with Candida albicans [4], in the assay with Aspergillus flavus [5] and in the assay with Nakaseomyces glabratus was “Active” throughout. Moreover, the inhibition result in the assay with Candida tropicalis and in the assay on Pichia kudriavzevii [7] was “Active” each time. Moreover, the outcome with Candida albicans [13] was inactive.

As for `NC(=O)c1cn(-c2ccc(F)cc2)c(Cc2ccccc2)cc1=O`, the inhibition result with Staphylococcus aureus [8], in the assay on Enterobacter cloacae, with Escherichia coli [9], in the assay on Klebsiella pneumoniae [10], in the assay on Acinetobacter baumannii [11] and with Klebsiella pneumoniae [12] was “inactive” throughout. Also, the inhibition entry (in the assay on Pseudomonas aeruginosa; in assay [14]; with Acinetobacter baumannii [15]; in the assay on Escherichia coli [16]; in the assay with Burkholderia cepacia; in the assay on Staphylococcus aureus [17]) was “inactive” each time.

As to `COC(=O)[C@@H](C)CC(=O)NC(=O)c1coc(Cc2ccccc2)cc1=O`, the outcome in the assay with Candida albicans [13] was inactive.

On to `C[C@@H](CC(=O)NC(=O)c1cn(-c2ccccc2)c(Cc2ccccc2)cc1=O)C(=O)O`, for which the inhibition result with Staphylococcus aureus [8], in the assay on Enterobacter cloacae, with Escherichia coli [9], with Klebsiella pneumoniae [10], in the assay with Acinetobacter baumannii [11] and in the assay on Klebsiella pneumoniae [12] was “inactive” in each case. Also, the inhibition entry (in the assay with Pseudomonas aeruginosa; in assay [14]; in the assay with Acinetobacter baumannii [15]; in the assay with Escherichia coli [16]; in the assay with Burkholderia cepacia; in the assay on Staphylococcus aureus [17]) was “inactive” each time.

Regarding `NC(=O)c1coc(Cc2ccccc2)cc1=O`, the inhibition entry with Staphylococcus aureus [8], in the assay with Enterobacter cloacae, in the assay with Escherichia coli [9], with Klebsiella pneumoniae [10], in the assay with Acinetobacter baumannii [11] and in the assay on Klebsiella pneumoniae [12] was “inactive” in each case. The inhibition entry (in the assay on Pseudomonas aeruginosa; in assay [14]; in the assay with Acinetobacter baumannii [15]; in the assay on Escherichia coli [16]; in the assay with Burkholderia cepacia; in the assay on Staphylococcus aureus [17]) was “inactive” each time. Further, in the assay with Candida albicans [13], the result was inactive.

For the origin of these results see ChEMBL document CHEMBL1909539, “Reappraising the structures and distribution of metabolites from black aspergilli containing uncommon 2-benzyl-4H-pyran-4-one and 2-benzylpyridin-4(1H)-one systems” (J Nat Prod, 2011).
